{
  "source": "ChEMBL document CHEMBL4017500",
  "about": "(J Med Chem, 2017)",
  "key": {"[1]": {"target": "Metallo-beta-lactamase type 2 (Klebsiella pneumoniae) (UniProt C7C422)", "sequence (C7C422 whole entry)": "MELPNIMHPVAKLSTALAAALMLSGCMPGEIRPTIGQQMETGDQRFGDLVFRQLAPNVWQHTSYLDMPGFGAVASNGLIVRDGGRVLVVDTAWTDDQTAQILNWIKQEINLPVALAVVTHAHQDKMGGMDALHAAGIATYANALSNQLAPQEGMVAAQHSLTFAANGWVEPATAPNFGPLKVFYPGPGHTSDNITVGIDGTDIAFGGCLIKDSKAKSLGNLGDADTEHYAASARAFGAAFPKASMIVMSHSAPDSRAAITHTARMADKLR", "test": "Inhibition of NDM1 in Klebsiella pneumoniae isolate Cm1.62 assessed as potentiation of imipenem-induced antibacterial activity by measuring imipenem MIC at 100 mg/L after 18 to 20 hrs by broth microdilution assay (reference value: 16 mg/L)"}, "[2]": {"test": "Selectivity ratio of compound effect for inhibition of bacterial MBP-fused NDM1 expressed in Escherichia coli BL21(DE3) to compound effect for inhibition of human MMP2 (Tyr110 to Asp452 residues) expressed in yeast"}, "[3]": {"tested_on": "Escherichia coli", "test": "Inhibition of NDM1 in Escherichia coli isolate Ah8.75 assessed as potentiation of imipenem-induced antibacterial activity by measuring imipenem MIC at 100 mg/L after 18 to 20 hrs by broth microdilution assay (reference value: 16 mg/L)"}, "[4]": {"target": "72 kDa type IV collagenase (Homo sapiens) (UniProt P08253)", "sequence (P08253 110-660 limits assumed)": "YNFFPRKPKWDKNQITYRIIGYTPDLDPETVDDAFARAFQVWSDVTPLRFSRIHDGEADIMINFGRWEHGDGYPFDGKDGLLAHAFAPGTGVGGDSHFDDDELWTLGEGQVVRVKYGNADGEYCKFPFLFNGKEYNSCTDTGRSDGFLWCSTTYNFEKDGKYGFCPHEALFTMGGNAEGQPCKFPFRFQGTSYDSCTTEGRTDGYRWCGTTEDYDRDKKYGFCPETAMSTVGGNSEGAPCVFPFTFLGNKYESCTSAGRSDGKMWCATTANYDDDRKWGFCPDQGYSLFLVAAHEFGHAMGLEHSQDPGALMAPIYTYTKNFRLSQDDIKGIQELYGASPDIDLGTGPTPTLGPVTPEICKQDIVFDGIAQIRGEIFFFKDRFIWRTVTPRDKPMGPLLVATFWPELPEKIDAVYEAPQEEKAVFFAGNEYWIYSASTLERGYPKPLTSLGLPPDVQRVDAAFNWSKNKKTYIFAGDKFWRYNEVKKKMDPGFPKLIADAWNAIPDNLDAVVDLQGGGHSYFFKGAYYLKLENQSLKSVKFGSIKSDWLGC", "test": "Inhibition of human MMP2 (Tyr110 to Asp452 residues) expressed in yeast at 10 uM using Mca-Pro-LeuGly-Leu-Dpa-Ala-Arg-NH2.AcOH as substrate preincubated for 30 mins followed by substrate addition measured after 20 mins by fluorescence assay relative to control", "method_in_brief": "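Human recombinant MMP-2 (1.16 U/well) or MMP-12 (0.007 U/well) in 50 mM HEPES, 10 mM CaCl2, 0.05% Brij-35, pH 7.5. Enzyme and inhibitor pre-incubated 30 min at 37 °C, then OmniMMP fluorogenic substrate (4 μM) added. Fluorescence rise followed 20 min at ex/em 320/400 nm. Activity relative to no-inhibitor wells, with 200 μM NSA as 0%. Run in triplicate.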"}, "[5]": {"target": "T1, Protein deacetylase HDAC6 (Homo sapiens) (UniProt Q9UBN7)", "T1 sequence (whole entry)": "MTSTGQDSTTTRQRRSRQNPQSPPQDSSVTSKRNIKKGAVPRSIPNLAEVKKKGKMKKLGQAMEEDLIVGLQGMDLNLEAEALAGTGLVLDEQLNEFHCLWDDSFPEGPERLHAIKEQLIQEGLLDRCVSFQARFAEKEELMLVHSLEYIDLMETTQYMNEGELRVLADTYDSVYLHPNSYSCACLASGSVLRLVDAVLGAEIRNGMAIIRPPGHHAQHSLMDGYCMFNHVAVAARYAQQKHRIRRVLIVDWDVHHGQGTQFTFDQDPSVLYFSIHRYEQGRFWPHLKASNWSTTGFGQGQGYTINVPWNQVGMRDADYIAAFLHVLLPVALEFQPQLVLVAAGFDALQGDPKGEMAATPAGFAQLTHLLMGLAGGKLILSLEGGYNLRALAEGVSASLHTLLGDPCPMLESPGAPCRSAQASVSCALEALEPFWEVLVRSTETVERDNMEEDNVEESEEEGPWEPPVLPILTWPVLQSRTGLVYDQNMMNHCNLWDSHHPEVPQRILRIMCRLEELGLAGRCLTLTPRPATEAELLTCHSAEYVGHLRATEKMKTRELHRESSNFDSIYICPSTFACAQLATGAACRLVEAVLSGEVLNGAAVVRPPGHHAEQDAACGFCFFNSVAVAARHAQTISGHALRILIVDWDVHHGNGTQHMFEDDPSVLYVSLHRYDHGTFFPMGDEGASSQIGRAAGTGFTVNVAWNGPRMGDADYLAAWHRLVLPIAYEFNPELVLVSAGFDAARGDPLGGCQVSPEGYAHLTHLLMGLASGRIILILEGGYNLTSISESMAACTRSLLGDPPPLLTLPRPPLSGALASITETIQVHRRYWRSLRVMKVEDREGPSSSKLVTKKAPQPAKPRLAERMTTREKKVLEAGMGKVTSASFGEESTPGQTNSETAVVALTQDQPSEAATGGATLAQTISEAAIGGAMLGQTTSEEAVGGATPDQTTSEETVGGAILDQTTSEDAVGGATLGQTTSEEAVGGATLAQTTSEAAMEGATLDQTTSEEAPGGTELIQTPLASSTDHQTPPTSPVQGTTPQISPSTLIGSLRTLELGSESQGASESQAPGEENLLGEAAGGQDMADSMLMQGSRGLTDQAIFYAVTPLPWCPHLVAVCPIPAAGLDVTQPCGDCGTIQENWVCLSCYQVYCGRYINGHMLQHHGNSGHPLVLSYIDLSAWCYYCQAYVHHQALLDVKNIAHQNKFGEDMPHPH", "test": "Inhibition of full length human N-terminal GST-tagged HDAC6 expressed in baculovirus infected sf9 cells at 50 to 100 uM using HDAC substrate 3 preincubated for 5 mins followed by substrate addition measured after 30 mins by fluorescence assay", "method_in_brief": "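Inhibitor pre-incubated 5 min, then HDAC substrate 3 (20 μM) added, 30 min at 37 °C. Developer added for 15 min at room temperature; fluorescence read at ex/em 360/460 nm. Activity relative to no-inhibitor wells, with 200 μM SAHA as 0%. Run in triplicate.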"}, "[6]": {"target": "Carbonic anhydrase 2 (Homo sapiens) (UniProt P00918)", "test": "Inhibition of human carbonic anhydrase 2 at 50 to 100 uM using p-nitrophenyl acetate as substrate preincubated for 10 mins followed by substrate addition measured for 15 mins", "method_in_brief": "(§1)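 hCAII (100 nM) in 50 mM HEPES pH 8.0 pre-incubated with inhibitor for 10 min at 30 °C. p-Nitrophenyl acetate (500 μM) then added and absorbance at 405 nm followed 15 min. Activity relative to no-inhibitor wells, with 50 μM benzene sulfonamide as 0%. Run in triplicate.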"}, "[7]": {"tested_on": "Escherichia coli", "test": "Inhibition of NDM1 in Escherichia coli isolate Ch8.70 assessed as potentiation of imipenem-induced antibacterial activity by measuring imipenem MIC at 100 mg/L after 18 to 20 hrs by broth microdilution assay (reference value: 16 mg/L)"}, "[8]": {"test": "Inhibition of bacterial MBP-fused NDM1 expressed in Escherichia coli BL21(DE3) ausing chromacef as substrate preincubated for 20 mins followed by substrate addition measured after 0.3 mins", "set-up": "species or system Bacteria", "method_in_brief": "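Preincubated 20 min, then 3 μM substrate (~3×KM) added. A442 followed ~0.3 min at 25 °C. Activity scaled to uninhibited (100%) and no-enzyme (0%) controls, fitted to a Hill-type equation.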"}, "[9]": {"target": "Metallo-beta-lactamase type 2 (Klebsiella pneumoniae) (UniProt C7C422)", "test": "Inhibition of NDM1 in Klebsiella pneumoniae isolate Cm1.63 assessed as potentiation of imipenem-induced antibacterial activity by measuring imipenem MIC at 100 mg/L after 18 to 20 hrs by broth microdilution assay (reference value: 8 mg/L)"}, "[10]": {"tested_on": "Bacteria", "test": "Inhibition of bacterial MBP-fused NDM1 expressed in Escherichia coli BL21(DE3) ausing fluorocillin as substrate preincubated for 20 mins followed by substrate addition measured at 1 sec time interval for 25 mins in presence of ZnSO4 by fluorescence assay"}, "[11]": {"tested_on": "Escherichia coli", "test": "Inhibition of NDM1 in Escherichia coli isolate Ah8.74 assessed as potentiation of imipenem-induced antibacterial activity by measuring imipenem MIC at 100 mg/L after 18 to 20 hrs by broth microdilution assay (reference value: 8 mg/L)"}, "[12]": {"target": "Carbonic anhydrase 2 (Homo sapiens) (UniProt P00918)", "test": "Inhibition of human carbonic anhydrase 2 at 10 uM using p-nitrophenyl acetate as substrate preincubated for 10 mins followed by substrate addition measured for 15 mins", "method_in_brief": "as §1"}},
  "note": "pIC50: −log10 of the molar value. Activity calls are given as the source filed them. The rule behind the calls is not given here.",
  "data": [
    {"smiles": "Nc1cccc(-c2cc(C(=O)O)nc(C(=O)O)c2)c1", "values": [
      {"measurement": "MIC", "setting": "[1]", "value": 1, "unit": "µg/mL"},
      {"measurement": "Selectivity ratio", "setting": "[2]", "value": "100 to 1000"},
      {"measurement": "MIC", "setting": "[3]", "value": 0.5, "unit": "µg/mL"},
      {"measurement": "inhibition", "setting": "[4]", "value": "< 6", "unit": "%"},
      {"measurement": "inhibition", "setting": "[5]", "value": "< 50", "unit": "%"},
      {"measurement": "inhibition", "setting": "[6]", "value": "< 50", "unit": "%"},
      {"measurement": "MIC", "setting": "[7]", "value": 0.5, "unit": "µg/mL"},
      {"measurement": "pIC50", "setting": "[8]", "value": 6.49},
      {"measurement": "MIC", "setting": "[9]", "value": 1, "unit": "µg/mL"},
      {"measurement": "inhibition", "setting": "[10]", "value": "Active"},
      {"measurement": "MIC", "setting": "[11]", "value": 0.5, "unit": "µg/mL"},
      {"measurement": "inhibition", "setting": "[12]", "value": "inactive"}
    ]}
  ]
}
